Measurements from ChEMBL document CHEMBL1811814, “Synthesis and evaluation of indole, pyrazole, chromone and pyrimidine based conjugates for tumor growth inhibitory activities--development of highly efficacious cytotoxic agents” (Eur J Med Chem, 2010).

How the values were obtained:
Type in all cases: functional
HCT-116 [1] = assay: Growth inhibition of human HCT116 cells
HCT-15 = assay: Growth inhibition of human HCT15 cells
KM12 [2] = assay: Growth inhibition of human KM12 cells
SW-620 [3] = assay: Growth inhibition of human SW620 cells
SNB-19 = assay: Growth inhibition of human SNB19 cells
U-251 = assay: Growth inhibition of human U251 cells
LOX IMVI [4] = assay: Growth inhibition of human LOXIMVI cells
Malme-3M = assay: Growth inhibition of human MALME-3M cells
MDA-MB-435 = assay: Growth inhibition of human MDA-MB-435 cells
SK-MEL-2 [5] = assay: Growth inhibition of human SK-MEL-2 cells
UACC-257 = assay: Growth inhibition of human UACC257 cells
UACC-62 [6] = assay: Growth inhibition of human UACC62 cells
OVCAR-4 [7] = assay: Growth inhibition of human OVCAR4 cells
SK-OV-3 = assay: Growth inhibition of human SKOV3 cells
A498 = assay: Growth inhibition of human A498 cells
ACHN = assay: Growth inhibition of human ACHN cells
SN12C = assay: Growth inhibition of human SN12C cells
T47D [8] = assay: Growth inhibition of human T47D cells
K562 [9] = assay: Growth inhibition of human K562 cells assessed tumor cell growth at 10^-5 M; set-up: scale not given: the % may be the effect or the level left
How it was run: (§1)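 NCI 60-human-tumor-cell-line panel screen. Each compound was tested at a single concentration of 10^-5 M, and percent growth of tumor cells was recorded for each cell line. Growth inhibition was expressed from these percent-growth values.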

A549 = assay: Growth inhibition of human A549 cells assessed tumor cell growth at 10^-5 M; set-up: scale not given: the % may be the effect or the level left; how it was run: as §1
HOP-62 = assay: Growth inhibition of human HOP62 cells assessed tumor cell growth at 10^-5 M; set-up: scale not given: the % may be the effect or the level left; how it was run: as §1
HOP-92 = assay: Growth inhibition of human HOP92 cells assessed tumor cell growth at 10^-5 M; set-up: scale not given: the % may be the effect or the level left; how it was run: as §1
NCI-H23 [10] = assay: Growth inhibition of human NCI-H23 cells assessed tumor cell growth at 10^-5 M; set-up: scale not given: the % may be the effect or the level left; how it was run: as §1
NCI-H322M [11] = assay: Growth inhibition of human NCI-H322M cells assessed tumor cell growth at 10^-5 M; set-up: scale not given: the % may be the effect or the level left; how it was run: as §1
NCI-H460 [12] = assay: Growth inhibition of human NCI-H460 cells assessed tumor cell growth at 10^-5 M; set-up: scale not given: the % may be the effect or the level left; how it was run: as §1
COLO 205 = assay: Growth inhibition of human COLO205 cells assessed tumor cell growth at 10^-5 M; set-up: scale not given: the % may be the effect or the level left; how it was run: as §1
HCC 2998 = assay: Growth inhibition of human HCC2998 cells assessed tumor cell growth at 10^-5 M; set-up: scale not given: the % may be the effect or the level left; how it was run: as §1
HCT-116 [13] = assay: Growth inhibition of human HCT116 cells assessed tumor cell growth at 10^-5 M; set-up: scale not given: the % may be the effect or the level left; how it was run: as §1
KM12 [14] = assay: Growth inhibition of human KM12 cells assessed tumor cell growth at 10^-5 M; set-up: scale not given: the % may be the effect or the level left; how it was run: as §1
SW-620 [15] = assay: Growth inhibition of human SW620 cells assessed tumor cell growth at 10^-5 M; set-up: scale not given: the % may be the effect or the level left
How it was run: (§2)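 Single-dose screen at 10^-5 M across the 60 human tumor cell line panel, run to NCI standards. The value is the percent growth of each cell line in the presence of compound. Compounds active at this dose moved on to five-concentration testing (10^-4 to 10^-8 M).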

SF-268 = assay: Growth inhibition of human SF268 cells assessed tumor cell growth at 10^-5 M; set-up: scale not given: the % may be the effect or the level left; how it was run: as §1
SF-539 = assay: Growth inhibition of human SF539 cells assessed tumor cell growth at 10^-5 M; set-up: scale not given: the % may be the effect or the level left; how it was run: as §1
LOX IMVI [16] = assay: Growth inhibition of human LOXIMVI cells assessed tumor cell growth at 10^-5 M; set-up: scale not given: the % may be the effect or the level left; how it was run: as §1
SK-MEL-2 [17] = assay: Growth inhibition of human SK-MEL-2 cells assessed tumor cell growth at 10^-5 M; set-up: scale not given: the % may be the effect or the level left; how it was run: as §1
SK-MEL-28 = assay: Growth inhibition of human SK-MEL-28 cells assessed tumor cell growth at 10^-5 M; set-up: scale not given: the % may be the effect or the level left; how it was run: as §1
UACC-62 [18] = assay: Growth inhibition of human UACC62 cells assessed tumor cell growth at 10^-5 M; set-up: scale not given: the % may be the effect or the level left; how it was run: as §2
IGROV-1 = assay: Growth inhibition of human IGROV1 cells assessed tumor cell growth at 10^-5 M; set-up: scale not given: the % may be the effect or the level left; how it was run: as §1
OVCAR-3 = assay: Growth inhibition of human OVCAR3 cells assessed tumor cell growth at 10^-5 M; set-up: scale not given: the % may be the effect or the level left; how it was run: as §1
OVCAR-4 [19] = assay: Growth inhibition of human OVCAR4 cells assessed tumor cell growth at 10^-5 M; set-up: scale not given: the % may be the effect or the level left; how it was run: as §1
OVCAR-8 = assay: Growth inhibition of human OVCAR8 cells assessed tumor cell growth at 10^-5 M; set-up: scale not given: the % may be the effect or the level left; how it was run: as §1
TK-10 = assay: Growth inhibition of human TK10 cells assessed tumor cell growth at 10^-5 M; set-up: scale not given: the % may be the effect or the level left; how it was run: as §2
PC-3 = assay: Growth inhibition of human PC3 cells assessed tumor cell growth at 10^-5 M; set-up: scale not given: the % may be the effect or the level left; how it was run: as §1
MCF7 = assay: Growth inhibition of human MCF7 cells assessed tumor cell growth at 10^-5 M; set-up: scale not given: the % may be the effect or the level left; how it was run: as §1
T47D [20] = assay: Growth inhibition of human T47D cells assessed tumor cell growth at 10^-5 M; set-up: scale not given: the % may be the effect or the level left; how it was run: as §2
MDA-MB-468 = assay: Growth inhibition of human MDA-MB-468 cells assessed tumor cell growth at 10^-5 M; set-up: scale not given: the % may be the effect or the level left; how it was run: as §1
HL-60(TB) = assay: Growth inhibition of human HL-60(TB) cells
K562 [21] = assay: Growth inhibition of human K562 cells
[22] = Growth inhibition of human RPMI8266 cells
EKVX = assay: Growth inhibition of human EKVX cells
NCI-H226 = assay: Growth inhibition of human NCI-H226 cells
NCI-H23 [23] = assay: Growth inhibition of human NCI-H23 cells
NCI-H322M [24] = assay: Growth inhibition of human NCI-H322M cells
NCI-H460 [25] = assay: Growth inhibition of human NCI-H460 cells
[26] = read-out: LC50 (the source's name)

In the case of `CC1=NN(c2cccc(Cl)c2)C(=O)/C1=C\c1c(O)ccc2ccccc12`, the GI50 (HCT-116 [1]) is reported as greater than 100 µM, the CC50 (HCT-116 [1]; [26]) is reported as greater than 100 µM and the GI50 (HCT-15) is reported as greater than 100 µM. For the same molecule, the CC50 (HCT-15; [26]) was greater than 100 µM, the GI50 (KM12 [2]) was greater than 100 µM and the CC50 (KM12 [2]; [26]) was greater than 100 µM. It also gave a GI50 (SW-620 [3]) greater than 100 µM, a CC50 (SW-620 [3]; [26]) greater than 100 µM and a GI50 (SNB-19) of 45.7 µM. It also gave a CC50 (SNB-19; [26]) greater than 100 µM, a GI50 (U-251) of 40.7 µM and a CC50 (U-251; [26]) greater than 100 µM. The GI50 (LOX IMVI [4]) was greater than 100 µM, the CC50 (LOX IMVI [4]; [26]) was greater than 100 µM and the GI50 (Malme-3M) was 29.5 µM. For the same molecule, the CC50 (Malme-3M; [26]) was greater than 100 µM, the GI50 (MDA-MB-435) was greater than 100 µM and the CC50 (MDA-MB-435; [26]) was greater than 100 µM. For the same molecule, the GI50 (SK-MEL-2 [5]) was 21.8 µM, the CC50 (SK-MEL-2 [5]; [26]) was greater than 100 µM and the GI50 (UACC-257) was greater than 100 µM. For the same molecule, the CC50 (UACC-257; [26]) was greater than 100 µM, the GI50 (UACC-62 [6]) was 39.8 µM and the CC50 (UACC-62 [6]; [26]) was greater than 100 µM. It also gave a GI50 (OVCAR-4 [7]) greater than 100 µM, a CC50 (OVCAR-4 [7]; [26]) greater than 100 µM and a GI50 (SK-OV-3) of 26.3 µM. The CC50 (SK-OV-3; [26]) was greater than 100 µM, the GI50 (A498) was greater than 100 µM and the CC50 (A498; [26]) was greater than 100 µM. The GI50 (ACHN) was 16.9 µM, the CC50 (ACHN; [26]) was greater than 100 µM and the GI50 (SN12C) was greater than 100 µM. The CC50 (SN12C; [26]) was greater than 100 µM, the GI50 (T47D [8]) was greater than 100 µM and the CC50 (T47D [8]; [26]) was greater than 100 µM. It also gave an Activity (K562 [9]) of 99.09%, an Activity (A549) of 60.45% and an Activity (HOP-62) of -64.07%. It also gave an Activity (HOP-92) of -2.07%, an Activity (NCI-H23 [10]) of -1.95% and an Activity (NCI-H322M [11]) of 84.08%. For the same molecule, the Activity (NCI-H460 [12]) was 79.03%, the Activity (COLO 205) was -80.64% and the Activity (HCC 2998) was -22.22%. The Activity (HCT-116 [13]) was 8.69%, the Activity (KM12 [14]) was 21.17% and the Activity (SW-620 [15]) was 30.97%. The Activity (SF-268) was 47.23%, the Activity (SF-539) was 72.26% and the Activity (LOX IMVI [16]) was -79.39%. For the same molecule, the Activity (SK-MEL-2 [17]) was 38.07%, the Activity (SK-MEL-28) was 35.25% and the Activity (UACC-62 [18]) was 82.71%. The Activity (IGROV-1) was 33.94%, the Activity (OVCAR-3) was 63.18% and the Activity (OVCAR-4 [19]) was -66.84%. It also gave an Activity (OVCAR-8) of 22.34%, an Activity (TK-10) of 17.23% and an Activity (PC-3) of 33.03%. It also gave an Activity (MCF7) of 3.07%, an Activity (T47D [20]) of 2.21% and an Activity (MDA-MB-468) of 34.53%. It also gave a GI50 (HL-60(TB)) greater than 100 µM, a CC50 (HL-60(TB); [26]) greater than 100 µM and a GI50 (K562 [21]) of 44.6 µM. It also gave a CC50 (K562 [21]; [26]) greater than 100 µM, a GI50 [22] greater than 100 µM and a CC50 [22, 26] greater than 100 µM. For the same molecule, the GI50 (EKVX) was greater than 100 µM, the CC50 (EKVX; [26]) was greater than 100 µM and the GI50 (NCI-H226) was 47.8 µM. It also gave a CC50 (NCI-H226; [26]) greater than 100 µM, a GI50 (NCI-H23 [23]) greater than 100 µM and an LC50 (concentration killing 50% of cells) (NCI-H23 [23]) greater than 100 µM. The GI50 (NCI-H322M [24]) was greater than 100 µM, the CC50 (NCI-H322M [24]; [26]) was greater than 100 µM and the GI50 (NCI-H460 [25]) was greater than 100 µM. It also gave a CC50 (NCI-H460 [25]; [26]) greater than 100 µM.
